Key:
[1] = Cytotoxicity against human KBVIN cells after 72 hrs by SRB assay; type: functional, cell-based
Procedure, shortened: (§1)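 Cells seeded at 3–5 × 10³ per well in RPMI-1640 with 10% FBS containing a range of sample concentrations, exposed 72 h. Attached cells fixed in cold 50% trichloroacetic acid for 30 min, stained with 0.04% sulforhodamine B for 30 min, bound dye dissolved in 10 mM Tris base, absorbance read at 515 nm. Run in triplicate. KBvin is a vincristine-selected multidrug-resistant KB subline.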

[2] = system: KB; test: Cytotoxicity against human KB cells after 72 hrs by SRB assay; type: functional, cell-based; procedure, shortened: as §1
[3] = system: A549; test: Cytotoxicity against human A549 cells after 72 hrs by SRB assay; type: functional, cell-based; settings: A549, 72 h; procedure, shortened: as §1
[4] = system: DU-145; test: Cytotoxicity against human DU145 cells after 72 hrs by SRB assay; type: functional, cell-based; settings: DU-145, 72 h; procedure, shortened: as §1
[5] = system: KB; test: Ratio of etoposide IC50 to compound IC50 for human KB cells; type: functional
[6] = Ratio of etoposide IC50 to compound IC50 for human KBVIN cells; type: functional
[7] = system: A549; test: Ratio of etoposide IC50 to compound IC50 for human A549 cells; type: functional
[8] = system: DU-145; test: Ratio of etoposide IC50 to compound IC50 for human DU145 cells; type: functional

SMILES: COc1cc([C@@H]2c3cc4c(cc3[C@@H](NC(=S)NC(=O)c3ccco3)[C@H]3COC(=O)[C@H]23)OCO4)cc(OC)c1OC
- IC50 [1]: > 20 µM
- IC50 [2]: > 20 µM
- IC50 [3]: > 20 µM
- IC50 [4]: > 20 µM

SMILES: COc1cc([C@@H]2c3cc4c(cc3[C@@H](NC(=S)NC(=O)c3cccs3)[C@H]3COC(=O)[C@H]23)OCO4)cc(OC)c1O
- IC50 [1]: 9.24 µM
- IC50 [2]: 8.4 µM
- IC50 [3]: 9.82 µM
- IC50 [4]: 7.34 µM

SMILES: COc1cc([C@@H]2c3cc4c(cc3[C@@H](NC(=S)NC(C)=O)[C@H]3COC(=O)[C@H]23)OCO4)cc(OC)c1OC
- IC50 [1]: 13.6 µM
- IC50 [2]: 13.4 µM
- IC50 [3]: 13.1 µM
- IC50 [4]: 12.3 µM

SMILES: COc1cc([C@@H]2c3cc4c(cc3[C@@H](NC(=S)NC(=O)c3cncc(Br)c3)[C@H]3COC(=O)[C@H]23)OCO4)cc(OC)c1OC
- IC50 [1]: > 20 µM
- IC50 [2]: > 20 µM
- IC50 [3]: > 20 µM
- IC50 [4]: > 20 µM

SMILES: COc1cc([C@@H]2c3cc4c(cc3[C@@H](O[C@@H]3O[C@@H]5CO[C@@H](C)O[C@H]5[C@H](O)[C@H]3O)[C@H]3COC(=O)[C@H]23)OCO4)cc(OC)c1O [ETOPOSIDE]
- IC50 [1]: > 20 µM
- IC50 [2]: 3.88 µM
- IC50 [3]: 2.58 µM
- IC50 [4]: 2.03 µM

SMILES: COc1cc([C@@H]2c3cc4c(cc3[C@@H](NC(=S)NC(=O)c3ccc5ccccc5c3)[C@H]3COC(=O)[C@H]23)OCO4)cc(OC)c1O
- IC50 [1]: 10.3 µM
- IC50 [2]: 7.23 µM
- IC50 [3]: 11.8 µM
- IC50 [4]: 6.55 µM

SMILES: COc1cc([C@@H]2c3cc4c(cc3[C@@H](NC(=S)NC(=O)c3ccc(F)cc3)[C@H]3COC(=O)[C@H]23)OCO4)cc(OC)c1OC
- IC50 [1]: 1.38 µM
- IC50 [2]: 1.44 µM
- IC50 [3]: 1.37 µM
- IC50 [4]: 1.15 µM

SMILES: COc1cc([C@@H]2c3cc4c(cc3[C@@H](NC(=S)NC(=O)C3CCCCC3)[C@H]3COC(=O)[C@H]23)OCO4)cc(OC)c1OC
- Ratio IC50 [5]: 20
- Ratio IC50 [6]: 20
- Ratio IC50 [7]: 20
- Ratio IC50 [8]: 20
- IC50 [1]: 0.098 µM
- IC50 [2]: 0.32 µM
- IC50 [3]: 0.19 µM
- IC50 [4]: 0.17 µM

SMILES: COc1cc([C@@H]2c3cc4c(cc3[C@@H](NC(=S)NC(=O)c3cccc([N+](=O)[O-])c3)[C@H]3COC(=O)[C@H]23)OCO4)cc(OC)c1OC
- IC50 [1]: 9.86 µM
- IC50 [2]: 9.27 µM
- IC50 [3]: 10.3 µM
- IC50 [4]: 9.82 µM

SMILES: COc1cc([C@@H]2c3cc4c(cc3[C@@H](NC(=S)NC(=O)c3ccco3)[C@H]3COC(=O)[C@H]23)OCO4)cc(OC)c1O
- IC50 [1]: 9.46 µM
- IC50 [2]: 8.74 µM
- IC50 [3]: 13.7 µM
- IC50 [4]: 8.49 µM

SMILES: COc1cc([C@@H]2c3cc4c(cc3[C@@H](NC(=S)NC(=O)c3ccccc3)[C@H]3COC(=O)[C@H]23)OCO4)cc(OC)c1OC
- Ratio IC50 [5]: 20
- Ratio IC50 [6]: 20
- Ratio IC50 [7]: 20
- Ratio IC50 [8]: 20
- IC50 [1]: 0.81 µM
- IC50 [2]: 0.9 µM
- IC50 [3]: 1.13 µM
- IC50 [4]: 0.97 µM

SMILES: COc1cc([C@@H]2c3cc4c(cc3[C@@H](NC(=S)NC(=O)c3ccc(C)cc3)[C@H]3COC(=O)[C@H]23)OCO4)cc(OC)c1OC
- IC50 [1]: 12.2 µM
- IC50 [2]: 10.5 µM
- IC50 [3]: 11.3 µM
- IC50 [4]: 10.5 µM

SMILES: COc1cc([C@@H]2c3cc4c(cc3[C@@H](NC(=S)NC(=O)c3cccs3)[C@H]3COC(=O)[C@H]23)OCO4)cc(OC)c1OC
- IC50 [1]: 12.5 µM
- IC50 [2]: 11.6 µM
- IC50 [3]: 12.3 µM
- IC50 [4]: 11.2 µM

SMILES: COc1cc([C@@H]2c3cc4c(cc3[C@@H](NC(=S)NC(=O)c3ccc5ccccc5c3)[C@H]3COC(=O)[C@H]23)OCO4)cc(OC)c1OC
- Ratio IC50 [5]: 20
- Ratio IC50 [6]: 20
- Ratio IC50 [7]: 20
- Ratio IC50 [8]: 20
- IC50 [1]: 0.13 µM
- IC50 [2]: 0.12 µM
- IC50 [3]: 0.11 µM
- IC50 [4]: 0.099 µM

SMILES: COc1cc([C@@H]2c3cc4c(cc3[C@@H](NC(=S)NC(=O)c3cnccc3Cl)[C@H]3COC(=O)[C@H]23)OCO4)cc(OC)c1OC
- IC50 [1]: > 20 µM
- IC50 [2]: > 20 µM
- IC50 [3]: > 20 µM
- IC50 [4]: > 20 µM

SMILES: COc1cc([C@@H]2c3cc4c(cc3[C@@H](NC(=S)NC(=O)c3ccc(Cl)cc3)[C@H]3COC(=O)[C@H]23)OCO4)cc(OC)c1OC
- IC50 [1]: 2.01 µM
- IC50 [2]: 1.2 µM
- IC50 [3]: 1.62 µM
- IC50 [4]: 1.16 µM

SMILES: COc1cc([C@@H]2c3cc4c(cc3[C@@H](NC(=S)NC(=O)c3ccc([N+](=O)[O-])cc3)[C@H]3COC(=O)[C@H]23)OCO4)cc(OC)c1OC
- IC50 [1]: 1.65 µM
- IC50 [2]: 1.33 µM
- IC50 [3]: 2.06 µM
- IC50 [4]: 1.57 µM

SMILES: COc1cc([C@@H]2c3cc4c(cc3[C@@H](NC(=S)NC(=O)c3ccccc3)[C@H]3COC(=O)[C@H]23)OCO4)cc(OC)c1O
- IC50 [1]: 9.93 µM
- IC50 [2]: 8.96 µM
- IC50 [3]: 12 µM
- IC50 [4]: 9.88 µM

SMILES: COc1cc([C@@H]2c3cc4c(cc3[C@@H](NC(=S)NC(=O)c3cccnc3)[C@H]3COC(=O)[C@H]23)OCO4)cc(OC)c1OC
- IC50 [1]: 16.8 µM
- IC50 [2]: 14.2 µM
- IC50 [3]: 15.5 µM
- IC50 [4]: 11.4 µM

SMILES: COc1cc([C@@H]2c3cc4c(cc3[C@@H](NC(=S)NC(=O)c3cccnc3Cl)[C@H]3COC(=O)[C@H]23)OCO4)cc(OC)c1OC
- IC50 [1]: > 20 µM
- IC50 [2]: > 20 µM
- IC50 [3]: > 20 µM
- IC50 [4]: > 20 µM

SMILES: COc1cc([C@@H]2c3cc4c(cc3[C@@H](NC(=S)NC(=O)c3ccc(Cl)cc3)[C@H]3COC(=O)[C@H]23)OCO4)cc(OC)c1O
- IC50 [1]: > 20 µM
- IC50 [2]: > 20 µM
- IC50 [3]: > 20 µM
- IC50 [4]: > 20 µM

Source: ChEMBL document CHEMBL2346532, “Design, synthesis and potent cytotoxic activity of novel podophyllotoxin derivatives” (Bioorg Med Chem, 2013)
